From ChEMBL document CHEMBL1155982 (Bioorg Med Chem Lett, 2009)

Assays:
[1] = Intrinsic cytotoxicity against human MES-SA/Dx5 cells; format: functional
Outline: (§1)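 MES-SA/DX5 (P-gp-overexpressing human sarcoma) cells seeded at 1.2 × 10⁴ cells/well and incubated 24 h at 37 °C. They were then exposed for 60 h to varying concentrations of test compound, with or without 100 nM Taxol. Survival was read by Cell Counting Kit-8, and GI₅₀/EC₅₀ were taken from the concentration series.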

[2] = molecular target: Cytochrome P450 3A4 (Homo sapiens, UniProt P08684); assay: Inhibition of human CYP3A4; format: ADME
Chain of Cytochrome P450 3A4 (P08684 whole entry): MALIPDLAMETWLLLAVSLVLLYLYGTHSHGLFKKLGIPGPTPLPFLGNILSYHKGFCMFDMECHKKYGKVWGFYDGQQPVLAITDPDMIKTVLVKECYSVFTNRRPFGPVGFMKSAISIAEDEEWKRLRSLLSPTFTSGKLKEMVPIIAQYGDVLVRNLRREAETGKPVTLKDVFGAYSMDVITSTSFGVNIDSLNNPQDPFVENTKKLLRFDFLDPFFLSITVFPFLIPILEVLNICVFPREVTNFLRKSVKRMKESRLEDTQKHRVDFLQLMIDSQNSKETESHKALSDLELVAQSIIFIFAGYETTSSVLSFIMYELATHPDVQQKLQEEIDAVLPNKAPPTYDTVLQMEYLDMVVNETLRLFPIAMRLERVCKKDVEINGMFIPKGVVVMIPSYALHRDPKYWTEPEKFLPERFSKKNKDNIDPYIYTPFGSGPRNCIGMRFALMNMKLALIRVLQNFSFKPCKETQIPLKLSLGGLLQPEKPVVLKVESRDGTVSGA

[3] = Cytotoxicity against human MES-SA/Dx5 cells; format: functional, cell-based; outline: as §1

IC50 [2] [µM]	SMILES	GI50 [1] [µM]	IC50 [3] [µM]
–	COC(=O)c1cccc(NC(=O)COc2ccc(C34CC5CC(CC(C(N)=O)(C5)C3)C4)cc2)c1	14.3	–
–	COC(=O)c1cccc(NC(=O)COc2ccc(C34CC5CC(CC(C(=O)N6CCc7cc(OC)c(OC)cc7C6)(C5)C3)C4)cc2)c1	> 20	–
–	COC(=O)c1cccc(NC(=O)COc2ccc(C34CC5CC(CC(C(=O)NCCN(C)C)(C5)C3)C4)cc2)c1	> 20	–
–	COC(=O)c1cccc(NC(=O)COc2ccc(C34CC5CC(CC(C(=O)N6CCN(Cc7ccc(F)cc7)CC6)(C5)C3)C4)cc2)c1	> 20	–
0.82	COC(=O)c1cccc(NC(=O)COc2ccc(C34CC5CC(CC(C(=O)N6CCN(Cc7cccc(OC)c7)CC6)(C5)C3)C4)cc2)c1	13.2	–
–	COC(=O)c1cccc(NC(=O)COc2ccc(C34CC5CC(CC(C(=O)NCc6ccc(OC)c(OC)c6)(C5)C3)C4)cc2)c1	> 20	–
2.03	COC(=O)c1cccc(NC(=O)COc2ccc(C34CC5CC(CC(C(=O)N6CCN(Cc7ccc(C(F)(F)F)cc7)CC6)(C5)C3)C4)cc2)c1	> 20	–
–	COC(=O)c1cccc(NC(=O)COc2ccc(C34CC5CC(CC(C(=O)Nc6ccc(C(C)(C)C)cc6)(C5)C3)C4)cc2)c1	> 20	–
0.89	COC(=O)c1cccc(NC(=O)COc2ccc(C34CC5CC(CC(C(=O)N6CCN(Cc7ccc(OC)cc7)CC6)(C5)C3)C4)cc2)c1	14	–
> 5	COc1cc2c(cc1OC)CN(C(=O)C13CC4CC(C1)CC(c1ccc(OCC(=O)Nc5cccc(C#N)c5)cc1)(C4)C3)CC2	> 20	–
3.79	COC(=O)c1ccccc1NC(=O)COc1ccc(C23CC4CC(CC(C(=O)N5CCc6cc(OC)c(OC)cc6C5)(C4)C2)C3)cc1	> 20	–
–	COC(=O)c1ccc(NC(=O)COc2ccc(C34CC5CC(CC(C(=O)N6CCc7cc(OC)c(OC)cc7C6)(C5)C3)C4)cc2)cc1	14.3	–
–	COc1cc2c(cc1OC)CN(C(=O)C13CC4CC(C1)CC(c1ccc(OCC(=O)Nc5cccc(C(N)=O)c5)cc1)(C4)C3)CC2	16.3	–
–	COc1cc2c(cc1OC)CN(C(=O)C13CC4CC(C1)CC(c1ccc(OCC(=O)Nc5cccc(C(=O)NCc6ccco6)c5)cc1)(C4)C3)CC2	> 20	–
–	COc1cc2c(cc1OC)CN(C(=O)C13CC4CC(C1)CC(c1ccc(OCC(=O)Nc5cccc(C(F)(F)F)c5)cc1)(C4)C3)CC2	12.1	–
–	COc1cc2c(cc1OC)CN(C(=O)C13CC4CC(C1)CC(c1ccc(OCC(=O)Nc5cccc6cccnc56)cc1)(C4)C3)CC2	> 20	–
–	COC(=O)c1cccc(NC(=O)COc2ccc(C34CC5CC(CC(C(=O)OCc6ccccc6)(C5)C3)C4)cc2)c1	> 20	–
–	COc1ccc(CCN(C)CCCC(C#N)(c2ccc(OC)c(OC)c2)C(C)C)cc1OC (stereo not given)	> 20	–
–	CC(=O)O[C@H]1C(=O)[C@@]2(C)[C@H]([C@H](OC(=O)c3ccccc3)[C@]3(O)C[C@H](OC(=O)[C@H](O)[C@@H](NC(=O)c4ccccc4)c4ccccc4)C(C)=C1C3(C)C)[C@]1(OC(C)=O)CO[C@@H]1C[C@@H]2O [PACLITAXEL]	7.54	7.54
